According to ChEMBL document CHEMBL1667839, “Discovery of new anti-depressants from structurally novel 5-HT3 receptor antagonists: design, synthesis and pharmacological evaluation of 3-ethoxyquinoxalin-2-carboxamides” (Bioorg Med Chem Lett, 2011):

Key:
Mus musculus [1] = experiment: Antipsychotic activity in Swiss Albino mouse assessed as spontaneous locomotor score at 1 mg/kg, ip measured for 10 mins by actophotometer; format: functional; conditions: route intraperitoneal
Summary of the method: (§1)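 Swiss Albino mice (23 ± 2 g) given compound intraperitoneally in 10% PEG-400 in water; spontaneous locomotor activity counted in an actophotometer over 10 min as locomotor score; n = 8 per group, mean; one-way ANOVA with Dunnett's test versus vehicle-treated group.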

Mus musculus [2] = experiment: Antidepressant activity in mouse assessed as immobility time at 1 mg/kg, ip by forced swimming test; format: functional; conditions: route intraperitoneal
[3] = target: T1, 5-hydroxytryptamine receptor 3A (Cavia porcellus, UniProt O70212); experiment: Antagonist activity at 5-HT3 receptor in guinea pig ileum muscle; format: functional, tissue-based; conditions: read-out: pA2 (converted)
T1 sequence (O70212 whole entry): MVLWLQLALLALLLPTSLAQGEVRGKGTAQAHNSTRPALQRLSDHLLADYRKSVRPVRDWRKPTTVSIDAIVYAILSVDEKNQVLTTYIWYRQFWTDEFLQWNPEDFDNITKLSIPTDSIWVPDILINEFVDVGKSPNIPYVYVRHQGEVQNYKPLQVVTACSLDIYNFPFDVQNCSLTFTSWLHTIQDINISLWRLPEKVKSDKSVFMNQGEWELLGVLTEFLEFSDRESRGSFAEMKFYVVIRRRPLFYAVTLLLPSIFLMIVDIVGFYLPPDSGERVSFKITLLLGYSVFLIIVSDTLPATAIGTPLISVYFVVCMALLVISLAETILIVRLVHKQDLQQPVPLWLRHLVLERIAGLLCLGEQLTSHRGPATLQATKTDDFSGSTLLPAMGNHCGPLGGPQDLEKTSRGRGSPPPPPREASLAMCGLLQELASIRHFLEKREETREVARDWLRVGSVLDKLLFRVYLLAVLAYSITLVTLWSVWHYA
Summary of the method: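 Longitudinal muscle myenteric plexus preparation from ileum of male Dunkin Hartley guinea pigs (350-400 g); antagonism measured against the 5-HT3 agonist 2-methyl-5-HT and expressed as pA2 by literature methods; mean of two separate experiments.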

Mus musculus [4] = experiment: Antipsychotic activity in Swiss Albino mouse assessed as spontaneous locomotor score at 2 mg/kg, ip measured for 10 mins by actophotometer; format: functional; conditions: route intraperitoneal; summary of the method: as §1
Mus musculus [5] = experiment: Antidepressant activity in Swiss Albino mouse assessed as immobility time at 2 mg/kg, ip by forced swimming test; format: functional; conditions: route intraperitoneal
Mus musculus [6] = experiment: Antidepressant activity in Swiss Albino mouse assessed as immobility time at 0.5 mg/kg, ip by forced swimming test (reference value: 165.6 +/- 03.2 sec); format: functional; conditions: route intraperitoneal
Mus musculus [7] = experiment: Antipsychotic activity in Swiss Albino mouse assessed as spontaneous locomotor score at 0.5 mg/kg, ip measured for 10 mins by actophotometer; format: functional; conditions: route intraperitoneal; summary of the method: as §1

Row | Compound | Kb [3] | Activity (Mus musculus [1]) | Time (Mus musculus [2]) | Activity (Mus musculus [4]) | Time (Mus musculus [5]) | Time (Mus musculus [6]) | Activity (Mus musculus [7])
1 | CCOc1nc2ccccc2nc1C(=O)N1CCN(c2ccccc2)CC1 | 10000 nM | 382 score | 134 s | – | – | – | –
2 | CCOc1nc2ccccc2nc1C(=O)N1CCN(c2ccccc2OC)CC1 | 100 nM | 360 score | 113.3 s | 366 score | 122 s | 115.3 s | 351 score
3 | CCOc1nc2ccccc2nc1C(=O)N1CCN(c2ccc(OC)cc2)CC1 | 158 nM | 356 score | 114.6 s | 361 score | 121.6 s | 159 s | 352 score
4 | CCOc1nc2ccccc2nc1C(=O)N1CCN(c2ccc(Cl)cc2)CC1 | 1000 nM | 364 score | 146.6 s | – | – | – | –
5 | CCOc1nc2ccccc2nc1C(=O)N1CCN(c2cccc(Cl)c2)CC1 | 251 nM | 352 score | 110.6 s | 358 score | 76.6 s | 83.6 s | 361 score
6 | CCOc1nc2ccccc2nc1C(=O)N1CCN(c2cccc(C(F)(F)F)c2)CC1 | 7940 nM | 356 score | 148 s | – | – | – | –
7 | CCOc1nc2ccccc2nc1C(=O)N1CCN(Cc2ccccc2)CC1 | 25100 nM | 366 score | 160 s | – | – | – | –
8 | CCOc1nc2ccccc2nc1C(=O)N1CCN(C)CC1 | 20 nM | 350 score | 94 s | 356 score | 130 s | 125 s | 353 score
9 | C=CCN1CCN(C(=O)c2nc3ccccc3nc2OCC)CC1 | 158 nM | 360 score | 127 s | 352 score | 118 s | 152 s | 345 score
10 | Cc1nccn1CC1CCc2c(c3ccccc3n2C)C1=O (stereo not drawn) [ONDANSETRON] | – | 388 score | 100.4 s | 400 score | 95.1 s | 130.2 s | 368 score

Now from value to molecule, other results behind:

Row | Kb [3] | Compound | Activity (Mus musculus [1]) | Time (Mus musculus [2]) | Activity (Mus musculus [4]) | Time (Mus musculus [5]) | Time (Mus musculus [6]) | Activity (Mus musculus [7])
11 | 15800 nM | CCOc1nc2ccccc2nc1C(=O)Nc1cccnc1 | 365 score | 144 s | – | – | – | –
12 | 31.6 nM | CCOc1nc2ccccc2nc1C(=O)N1CCN(CC)CC1 | 360 score | 98 s | 352 score | 128 s | 159.3 s | 349 score
13 | 126 nM | CCOc1nc2ccccc2nc1C(=O)NCCN(C)C | 349 score | 117.7 s | 343 score | 96 s | 133.6 s | 345 score
14 | 20000 nM | CCOc1nc2ccccc2nc1C(=O)NCCN(CC)CC | 362 score | 162 s | – | – | – | –
15 | 63.1 nM | CCOc1nc2ccccc2nc1C(=O)NCCc1c[nH]c2ccccc12 | 350 score | 104 s | 355 score | 79.3 s | 150.3 s | 366 score
16 | 10000 nM | CCOc1nc2ccccc2nc1C(=O)Nc1ccc(N(CC)CC)cc1 | 374 score | 145 s | – | – | – | –
